One block for each molecule: values may come before it.
Key:
[1] = target: RAC-gamma serine/threonine-protein kinase (Homo sapiens) (UniProt Q9Y243); test: Inhibition of human recombinant AKT3 at 500 nM in presence of ATP by radiometric assay relative to control
Method in brief: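 Panel of 327 recombinant human kinases in radiometric activity assays, each screened in duplicate at a single inhibitor concentration; percent activity remaining relative to vehicle control, percent inhibition taken as 100 minus activity remaining.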

[2] = target: Serine/threonine-protein kinase B-raf (Homo sapiens) (UniProt P15056); test: Inhibition of human recombinant BRAF at 500 nM in presence of ATP by radiometric assay relative to control
Sequence of Serine/threonine-protein kinase B-raf (Homo sapiens) (P15056 whole entry): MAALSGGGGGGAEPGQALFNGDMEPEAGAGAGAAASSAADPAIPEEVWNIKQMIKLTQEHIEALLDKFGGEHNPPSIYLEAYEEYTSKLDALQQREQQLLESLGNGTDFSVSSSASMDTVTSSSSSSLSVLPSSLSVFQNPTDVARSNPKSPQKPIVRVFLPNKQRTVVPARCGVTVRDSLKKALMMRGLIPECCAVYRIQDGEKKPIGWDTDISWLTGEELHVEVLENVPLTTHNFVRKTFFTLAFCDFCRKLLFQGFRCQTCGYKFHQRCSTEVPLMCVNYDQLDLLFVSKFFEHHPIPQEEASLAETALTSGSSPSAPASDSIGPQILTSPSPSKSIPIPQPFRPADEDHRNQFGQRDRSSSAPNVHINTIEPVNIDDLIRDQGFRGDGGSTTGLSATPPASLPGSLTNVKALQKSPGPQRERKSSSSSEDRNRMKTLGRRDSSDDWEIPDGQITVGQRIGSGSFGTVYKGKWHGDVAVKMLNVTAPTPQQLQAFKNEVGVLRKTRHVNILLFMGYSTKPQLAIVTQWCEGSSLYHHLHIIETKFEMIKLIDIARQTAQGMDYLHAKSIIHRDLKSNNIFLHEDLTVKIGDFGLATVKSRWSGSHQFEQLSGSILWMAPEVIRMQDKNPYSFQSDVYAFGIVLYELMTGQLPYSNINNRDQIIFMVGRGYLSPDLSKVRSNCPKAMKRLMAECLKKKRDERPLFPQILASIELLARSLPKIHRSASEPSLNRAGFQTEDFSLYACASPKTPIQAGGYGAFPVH
Method in brief: (§1)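 Part of a radiometric in vitro activity panel of 327 recombinant human kinases. Each kinase was tested in duplicate at one inhibitor concentration. Activity remaining was expressed as a percentage of the vehicle control, and percent inhibition was taken as 100 minus that value.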

[3] = target: Serine/threonine-protein kinase SBK1 (Homo sapiens) (UniProt Q52WX2); test: Inhibition of human recombinant SBK1 at 500 nM in presence of ATP by radiometric assay relative to control
[4] = target: Tyrosine-protein kinase JAK1 (Homo sapiens) (UniProt P23458); test: Inhibition of human recombinant JAK1 at 500 nM related to control ULK1
[5] = target: Serine/threonine-protein kinase Nek7 (Homo sapiens) (UniProt Q8TDX7); test: Inhibition of human recombinant NEK7 at 500 nM in presence of ATP by radiometric assay relative to control
Sequence of Serine/threonine-protein kinase Nek7 (Homo sapiens) (Q8TDX7 whole entry, looked up): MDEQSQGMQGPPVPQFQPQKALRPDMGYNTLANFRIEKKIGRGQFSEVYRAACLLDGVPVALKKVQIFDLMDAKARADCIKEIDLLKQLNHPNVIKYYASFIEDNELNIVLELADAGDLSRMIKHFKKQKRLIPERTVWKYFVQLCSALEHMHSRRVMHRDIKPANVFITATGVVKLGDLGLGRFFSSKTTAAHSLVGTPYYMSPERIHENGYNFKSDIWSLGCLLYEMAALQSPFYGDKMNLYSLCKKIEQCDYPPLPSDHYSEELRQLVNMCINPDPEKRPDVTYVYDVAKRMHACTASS

[6] = target: T1, Serine/threonine-protein kinase Nek2 (Homo sapiens) (UniProt P51955); test: Inhibition of human recombinant NEK2 at 500 nM related to control ULK1
T1 sequence (whole entry): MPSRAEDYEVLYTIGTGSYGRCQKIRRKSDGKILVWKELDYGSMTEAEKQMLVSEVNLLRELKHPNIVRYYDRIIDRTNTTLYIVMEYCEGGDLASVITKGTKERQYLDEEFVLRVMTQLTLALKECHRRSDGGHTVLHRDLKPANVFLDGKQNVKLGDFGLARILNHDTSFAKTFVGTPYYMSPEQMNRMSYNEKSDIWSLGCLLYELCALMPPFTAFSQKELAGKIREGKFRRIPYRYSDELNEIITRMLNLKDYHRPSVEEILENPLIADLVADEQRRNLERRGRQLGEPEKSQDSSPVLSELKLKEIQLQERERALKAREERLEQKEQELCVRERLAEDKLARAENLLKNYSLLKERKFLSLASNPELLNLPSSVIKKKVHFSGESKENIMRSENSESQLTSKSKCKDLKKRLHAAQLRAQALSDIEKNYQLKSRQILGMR

[7] = target: T2, Myotonin-protein kinase (Homo sapiens) (UniProt Q09013); test: Inhibition of human recombinant DMPK1 at 500 nM related to control ULK1
T2 sequence (whole entry): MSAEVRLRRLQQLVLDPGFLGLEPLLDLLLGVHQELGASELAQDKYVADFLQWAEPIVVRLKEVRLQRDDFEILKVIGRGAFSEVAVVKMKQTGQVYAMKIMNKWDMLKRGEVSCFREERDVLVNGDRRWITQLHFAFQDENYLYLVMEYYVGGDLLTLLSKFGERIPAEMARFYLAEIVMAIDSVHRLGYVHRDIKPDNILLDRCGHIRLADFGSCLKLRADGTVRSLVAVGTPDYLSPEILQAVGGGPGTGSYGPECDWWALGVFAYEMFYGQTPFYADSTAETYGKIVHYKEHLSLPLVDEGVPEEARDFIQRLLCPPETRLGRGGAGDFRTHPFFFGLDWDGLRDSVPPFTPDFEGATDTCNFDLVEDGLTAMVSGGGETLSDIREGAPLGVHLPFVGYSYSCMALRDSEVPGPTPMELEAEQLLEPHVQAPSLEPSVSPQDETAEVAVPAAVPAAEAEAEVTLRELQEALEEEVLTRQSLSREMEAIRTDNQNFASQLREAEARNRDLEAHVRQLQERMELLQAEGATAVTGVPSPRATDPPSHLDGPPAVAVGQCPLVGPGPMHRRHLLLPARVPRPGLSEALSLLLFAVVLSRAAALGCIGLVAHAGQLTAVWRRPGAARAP

[8] = target: T3, Aurora kinase C (Homo sapiens) (UniProt Q9UQB9); test: Inhibition of human recombinant AurC at 500 nM in presence of ATP by radiometric assay relative to control; method in brief: as §1
T3 sequence (whole entry): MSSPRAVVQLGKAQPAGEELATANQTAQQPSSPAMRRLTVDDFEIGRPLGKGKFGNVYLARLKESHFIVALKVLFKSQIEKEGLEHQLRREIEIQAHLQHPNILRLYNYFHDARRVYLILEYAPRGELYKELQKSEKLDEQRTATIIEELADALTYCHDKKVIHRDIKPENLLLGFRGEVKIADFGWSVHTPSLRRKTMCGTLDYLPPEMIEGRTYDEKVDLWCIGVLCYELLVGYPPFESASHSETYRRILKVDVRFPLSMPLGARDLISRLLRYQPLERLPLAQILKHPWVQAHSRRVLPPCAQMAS

[9] = target: Serine/threonine-protein kinase MRCK alpha (Homo sapiens) (UniProt Q5VT25); test: Inhibition of human recombinant MRCKa at 15 nM in presence of ATP by radiometric assay relative to control
Sequence of Serine/threonine-protein kinase MRCK alpha (Homo sapiens) (Q5VT25 whole entry): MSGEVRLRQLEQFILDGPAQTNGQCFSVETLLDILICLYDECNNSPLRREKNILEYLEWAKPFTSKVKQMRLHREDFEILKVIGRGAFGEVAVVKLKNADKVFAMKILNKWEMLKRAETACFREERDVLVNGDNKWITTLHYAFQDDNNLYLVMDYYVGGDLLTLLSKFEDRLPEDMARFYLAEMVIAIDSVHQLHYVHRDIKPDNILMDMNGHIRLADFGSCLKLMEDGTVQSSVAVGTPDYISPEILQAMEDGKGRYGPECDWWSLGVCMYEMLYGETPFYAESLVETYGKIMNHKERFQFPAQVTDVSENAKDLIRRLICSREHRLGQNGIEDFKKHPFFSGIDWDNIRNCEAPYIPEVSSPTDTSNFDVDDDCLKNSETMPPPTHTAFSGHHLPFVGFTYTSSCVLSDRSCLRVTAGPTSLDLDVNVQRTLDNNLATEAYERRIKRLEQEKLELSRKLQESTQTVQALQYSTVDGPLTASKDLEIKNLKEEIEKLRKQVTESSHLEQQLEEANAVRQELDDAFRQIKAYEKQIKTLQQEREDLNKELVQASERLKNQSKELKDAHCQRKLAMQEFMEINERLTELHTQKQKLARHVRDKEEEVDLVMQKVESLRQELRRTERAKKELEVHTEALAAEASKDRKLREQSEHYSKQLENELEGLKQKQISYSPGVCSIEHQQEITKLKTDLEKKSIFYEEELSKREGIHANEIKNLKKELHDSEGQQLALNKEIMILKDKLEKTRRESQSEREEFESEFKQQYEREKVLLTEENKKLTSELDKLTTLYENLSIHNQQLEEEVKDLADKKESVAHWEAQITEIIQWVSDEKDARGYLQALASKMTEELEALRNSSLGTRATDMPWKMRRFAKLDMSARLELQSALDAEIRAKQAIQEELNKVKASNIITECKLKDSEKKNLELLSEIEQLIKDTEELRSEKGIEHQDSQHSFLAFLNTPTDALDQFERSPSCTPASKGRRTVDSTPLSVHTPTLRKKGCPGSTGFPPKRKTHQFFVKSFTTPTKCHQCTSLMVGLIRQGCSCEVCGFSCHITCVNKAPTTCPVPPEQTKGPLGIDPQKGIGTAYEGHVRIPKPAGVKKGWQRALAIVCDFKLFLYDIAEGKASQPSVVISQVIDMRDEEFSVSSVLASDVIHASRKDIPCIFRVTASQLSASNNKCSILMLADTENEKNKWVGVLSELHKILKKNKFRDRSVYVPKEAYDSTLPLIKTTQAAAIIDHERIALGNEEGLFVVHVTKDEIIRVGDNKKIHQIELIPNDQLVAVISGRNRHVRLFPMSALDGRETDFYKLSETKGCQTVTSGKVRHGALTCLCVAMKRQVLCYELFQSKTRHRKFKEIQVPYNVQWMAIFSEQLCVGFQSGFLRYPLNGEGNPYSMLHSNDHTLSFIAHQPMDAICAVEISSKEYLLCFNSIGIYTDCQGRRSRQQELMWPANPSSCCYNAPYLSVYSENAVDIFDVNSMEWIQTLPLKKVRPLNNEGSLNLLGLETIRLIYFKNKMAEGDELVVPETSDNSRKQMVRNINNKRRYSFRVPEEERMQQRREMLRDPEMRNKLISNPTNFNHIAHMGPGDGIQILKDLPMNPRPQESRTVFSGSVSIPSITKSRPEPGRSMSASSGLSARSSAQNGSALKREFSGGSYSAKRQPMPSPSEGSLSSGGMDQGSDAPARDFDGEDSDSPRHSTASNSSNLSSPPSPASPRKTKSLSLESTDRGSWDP

[10] = target: Tyrosine-protein kinase HCK (Homo sapiens) (UniProt P08631); test: Inhibition of human recombinant HCK at 15 nM in presence of ATP by radiometric assay relative to control
Sequence of Tyrosine-protein kinase HCK (Homo sapiens) (P08631 2-526 limits assumed): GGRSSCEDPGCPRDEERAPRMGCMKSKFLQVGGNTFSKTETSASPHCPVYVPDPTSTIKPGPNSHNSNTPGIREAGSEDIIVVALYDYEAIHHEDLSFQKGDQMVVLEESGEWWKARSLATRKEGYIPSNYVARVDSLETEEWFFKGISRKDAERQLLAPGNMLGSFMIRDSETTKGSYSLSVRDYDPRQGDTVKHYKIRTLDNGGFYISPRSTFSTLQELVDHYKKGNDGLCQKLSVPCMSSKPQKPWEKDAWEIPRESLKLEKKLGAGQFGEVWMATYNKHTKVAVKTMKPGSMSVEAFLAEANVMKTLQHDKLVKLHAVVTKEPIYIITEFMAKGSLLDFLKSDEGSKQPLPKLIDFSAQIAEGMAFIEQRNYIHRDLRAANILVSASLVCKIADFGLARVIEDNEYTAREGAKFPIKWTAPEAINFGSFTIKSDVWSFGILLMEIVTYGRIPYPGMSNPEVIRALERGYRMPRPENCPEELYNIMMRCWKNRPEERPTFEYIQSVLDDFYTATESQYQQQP

[11] = target: [Pyruvate dehydrogenase (acetyl-transferring)] kinase isozyme 4, mitochondrial (Homo sapiens) (UniProt Q16654); test: Inhibition of human recombinant PDHK4 at 15 nM related to control ULK1
Sequence of [Pyruvate dehydrogenase (acetyl-transferring)] kinase isozyme 4, mitochondrial (Homo sapiens) (Q16654 whole entry, looked up): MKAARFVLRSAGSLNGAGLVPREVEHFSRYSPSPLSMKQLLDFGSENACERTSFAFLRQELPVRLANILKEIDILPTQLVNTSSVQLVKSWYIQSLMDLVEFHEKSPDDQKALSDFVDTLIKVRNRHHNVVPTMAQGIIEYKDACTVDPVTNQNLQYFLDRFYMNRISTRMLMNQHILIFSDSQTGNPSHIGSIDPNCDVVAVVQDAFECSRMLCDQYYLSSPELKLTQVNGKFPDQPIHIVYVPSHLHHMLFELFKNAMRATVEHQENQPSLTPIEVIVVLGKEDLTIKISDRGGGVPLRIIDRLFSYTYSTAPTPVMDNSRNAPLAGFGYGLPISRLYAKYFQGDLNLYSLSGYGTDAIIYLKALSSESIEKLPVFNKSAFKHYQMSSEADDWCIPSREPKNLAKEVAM

[12] = target: T4, MAPK/MAK/MRK overlapping kinase (Homo sapiens) (UniProt Q9UQ07); test: Inhibition of human recombinant MOK at 15 nM related to control ULK1
T4 sequence (whole entry): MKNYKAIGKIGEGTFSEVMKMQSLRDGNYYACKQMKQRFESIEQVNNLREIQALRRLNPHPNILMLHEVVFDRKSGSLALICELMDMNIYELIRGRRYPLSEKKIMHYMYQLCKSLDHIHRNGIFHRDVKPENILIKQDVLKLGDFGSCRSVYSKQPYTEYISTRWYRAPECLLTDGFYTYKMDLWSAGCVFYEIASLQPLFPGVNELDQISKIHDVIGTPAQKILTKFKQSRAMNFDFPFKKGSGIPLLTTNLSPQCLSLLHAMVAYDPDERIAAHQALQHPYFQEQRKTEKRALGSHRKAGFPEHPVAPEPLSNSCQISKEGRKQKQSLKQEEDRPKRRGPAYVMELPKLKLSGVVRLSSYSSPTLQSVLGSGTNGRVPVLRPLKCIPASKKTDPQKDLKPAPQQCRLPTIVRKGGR

[13] = target: Hepatocyte growth factor receptor (Homo sapiens) (UniProt P08581); test: Inhibition of human recombinant MET at 15 nM related to control ULK1
[14] = target: Ribosomal protein S6 kinase alpha-3 (Homo sapiens) (UniProt P51812); test: Inhibition of human recombinant RSK2 at 40 nM in presence of ATP by radiometric assay relative to control
Sequence of Ribosomal protein S6 kinase alpha-3 (Homo sapiens) (P51812 whole entry): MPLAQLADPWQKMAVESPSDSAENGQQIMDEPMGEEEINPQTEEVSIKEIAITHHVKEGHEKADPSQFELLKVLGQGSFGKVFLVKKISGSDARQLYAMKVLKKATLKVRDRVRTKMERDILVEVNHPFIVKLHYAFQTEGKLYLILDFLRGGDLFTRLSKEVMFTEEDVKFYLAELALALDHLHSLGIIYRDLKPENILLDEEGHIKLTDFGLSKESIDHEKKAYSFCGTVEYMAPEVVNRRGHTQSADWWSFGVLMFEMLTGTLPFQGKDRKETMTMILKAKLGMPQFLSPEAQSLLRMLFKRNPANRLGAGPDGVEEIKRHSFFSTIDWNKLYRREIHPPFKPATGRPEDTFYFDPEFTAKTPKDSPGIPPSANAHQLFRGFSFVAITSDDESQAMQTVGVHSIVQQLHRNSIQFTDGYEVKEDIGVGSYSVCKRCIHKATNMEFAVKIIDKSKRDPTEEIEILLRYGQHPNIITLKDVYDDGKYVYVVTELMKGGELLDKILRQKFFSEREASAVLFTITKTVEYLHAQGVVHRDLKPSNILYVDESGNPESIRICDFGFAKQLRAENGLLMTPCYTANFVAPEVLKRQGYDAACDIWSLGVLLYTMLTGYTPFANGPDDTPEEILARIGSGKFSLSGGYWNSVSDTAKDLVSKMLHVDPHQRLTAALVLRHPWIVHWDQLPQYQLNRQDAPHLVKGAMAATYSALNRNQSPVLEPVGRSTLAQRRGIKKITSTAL

Sequence of RAC-gamma serine/threonine-protein kinase (Homo sapiens) (Q9Y243 whole entry): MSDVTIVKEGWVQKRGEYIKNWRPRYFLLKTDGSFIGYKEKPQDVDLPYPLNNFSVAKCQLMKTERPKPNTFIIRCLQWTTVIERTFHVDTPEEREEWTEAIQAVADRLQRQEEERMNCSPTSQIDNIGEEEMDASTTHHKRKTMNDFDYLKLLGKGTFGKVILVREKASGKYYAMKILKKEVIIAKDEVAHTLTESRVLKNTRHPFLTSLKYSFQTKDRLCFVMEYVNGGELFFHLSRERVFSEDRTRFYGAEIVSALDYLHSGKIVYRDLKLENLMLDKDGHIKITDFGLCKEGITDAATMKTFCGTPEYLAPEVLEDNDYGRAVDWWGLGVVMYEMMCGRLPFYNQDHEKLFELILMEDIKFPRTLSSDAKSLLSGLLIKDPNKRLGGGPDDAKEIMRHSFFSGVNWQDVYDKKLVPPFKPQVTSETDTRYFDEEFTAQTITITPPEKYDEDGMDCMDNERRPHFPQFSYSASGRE

inhibition [1]: 5%
inhibition [2]: 8%
inhibition [3]: 50%
fold change (FC) [4]: 0.53
inhibition [5]: 0%
fold change (FC) [6]: 0
fold change (FC) [7]: 0
inhibition [8]: 73%
Compound: CNC(=O)c1ccccc1Oc1nc(Nc2cc(OC)c(OC)c(OC)c2)ncc1Br

inhibition [9]: 11%
inhibition [10]: 26%
fold change (FC) [11]: 0.02
fold change (FC) [12]: 0.06
fold change (FC) [13]: 0
Compound: CC(C)[C@H](NC(=O)c1cc(-c2cnn3cc(-c4ccc(OCCN5CCCCC5)cc4)cnc23)cs1)C(F)(F)F

inhibition [14]: 0%
Compound: O=C(N[C@@H](C1CC1)C(F)(F)F)c1cc(-c2cnn3cc(-c4ccc(F)cc4)cnc23)cs1
